The text below walks through data of ChEMBL document CHEMBL1165965, “Synthesis and structure-activity relationships of 1,2,3,4-tetrahydropyrido[2,3-b]pyrazines as potent and selective inhibitors of the anaplastic lymphoma kinase” (Bioorg Med Chem, 2010).

The inhibition is how much of the control response was suppressed.

The test system of assay [1] is Mast/stem cell growth factor receptor Kit (Homo sapiens), P10721 [V559D,T670I]. Kind of assay: Inhibition of KIT V559D,T670I mutant at 1 uM. In short, it runs like this:
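Single-concentration screen on the Ambit KINOMEscan platform, run against a panel of 250–400 kinases. Per-kinase inhibition was also summarized as S(90), the fraction of kinases inhibited by more than 90%.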

Assay [2] deals with T1, Serine/threonine-protein kinase Nek1 (Homo sapiens) (UniProt Q96PY6).
T1 sequence (whole entry): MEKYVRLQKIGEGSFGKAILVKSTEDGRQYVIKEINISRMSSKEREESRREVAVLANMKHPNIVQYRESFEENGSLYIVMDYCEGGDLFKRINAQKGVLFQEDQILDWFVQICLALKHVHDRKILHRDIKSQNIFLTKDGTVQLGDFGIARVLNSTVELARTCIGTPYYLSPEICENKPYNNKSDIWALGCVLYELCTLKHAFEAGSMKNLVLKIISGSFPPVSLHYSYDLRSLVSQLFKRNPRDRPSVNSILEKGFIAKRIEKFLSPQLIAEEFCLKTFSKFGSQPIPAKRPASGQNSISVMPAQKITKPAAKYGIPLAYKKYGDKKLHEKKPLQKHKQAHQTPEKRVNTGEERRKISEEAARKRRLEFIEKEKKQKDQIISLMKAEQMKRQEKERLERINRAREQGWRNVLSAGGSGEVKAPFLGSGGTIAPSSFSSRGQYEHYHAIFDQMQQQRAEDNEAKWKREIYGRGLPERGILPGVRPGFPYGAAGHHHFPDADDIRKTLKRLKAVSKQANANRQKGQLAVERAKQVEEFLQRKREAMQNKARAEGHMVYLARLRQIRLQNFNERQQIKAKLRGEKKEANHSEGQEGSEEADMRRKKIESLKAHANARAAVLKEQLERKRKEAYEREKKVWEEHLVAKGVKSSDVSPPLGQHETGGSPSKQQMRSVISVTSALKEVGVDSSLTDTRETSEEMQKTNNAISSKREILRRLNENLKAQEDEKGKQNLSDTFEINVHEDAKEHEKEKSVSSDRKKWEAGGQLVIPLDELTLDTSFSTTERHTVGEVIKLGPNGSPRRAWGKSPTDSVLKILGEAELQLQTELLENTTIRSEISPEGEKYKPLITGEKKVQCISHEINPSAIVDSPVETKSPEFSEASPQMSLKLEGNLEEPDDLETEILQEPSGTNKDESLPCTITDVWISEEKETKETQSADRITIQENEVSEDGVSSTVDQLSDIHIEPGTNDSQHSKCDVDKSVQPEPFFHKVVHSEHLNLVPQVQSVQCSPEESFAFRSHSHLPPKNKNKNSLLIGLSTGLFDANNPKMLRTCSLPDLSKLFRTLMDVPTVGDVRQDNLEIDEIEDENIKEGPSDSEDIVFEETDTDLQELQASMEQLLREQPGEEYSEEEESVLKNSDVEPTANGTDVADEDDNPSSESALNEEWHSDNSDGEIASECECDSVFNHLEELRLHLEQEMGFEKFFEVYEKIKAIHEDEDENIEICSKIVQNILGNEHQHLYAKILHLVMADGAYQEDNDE
In words: Inhibition of NEK1 at 1 uM.

The target of assay [3] is T2, Bone morphogenetic protein receptor type-2 (Homo sapiens) (UniProt Q13873).
T2 sequence (whole entry): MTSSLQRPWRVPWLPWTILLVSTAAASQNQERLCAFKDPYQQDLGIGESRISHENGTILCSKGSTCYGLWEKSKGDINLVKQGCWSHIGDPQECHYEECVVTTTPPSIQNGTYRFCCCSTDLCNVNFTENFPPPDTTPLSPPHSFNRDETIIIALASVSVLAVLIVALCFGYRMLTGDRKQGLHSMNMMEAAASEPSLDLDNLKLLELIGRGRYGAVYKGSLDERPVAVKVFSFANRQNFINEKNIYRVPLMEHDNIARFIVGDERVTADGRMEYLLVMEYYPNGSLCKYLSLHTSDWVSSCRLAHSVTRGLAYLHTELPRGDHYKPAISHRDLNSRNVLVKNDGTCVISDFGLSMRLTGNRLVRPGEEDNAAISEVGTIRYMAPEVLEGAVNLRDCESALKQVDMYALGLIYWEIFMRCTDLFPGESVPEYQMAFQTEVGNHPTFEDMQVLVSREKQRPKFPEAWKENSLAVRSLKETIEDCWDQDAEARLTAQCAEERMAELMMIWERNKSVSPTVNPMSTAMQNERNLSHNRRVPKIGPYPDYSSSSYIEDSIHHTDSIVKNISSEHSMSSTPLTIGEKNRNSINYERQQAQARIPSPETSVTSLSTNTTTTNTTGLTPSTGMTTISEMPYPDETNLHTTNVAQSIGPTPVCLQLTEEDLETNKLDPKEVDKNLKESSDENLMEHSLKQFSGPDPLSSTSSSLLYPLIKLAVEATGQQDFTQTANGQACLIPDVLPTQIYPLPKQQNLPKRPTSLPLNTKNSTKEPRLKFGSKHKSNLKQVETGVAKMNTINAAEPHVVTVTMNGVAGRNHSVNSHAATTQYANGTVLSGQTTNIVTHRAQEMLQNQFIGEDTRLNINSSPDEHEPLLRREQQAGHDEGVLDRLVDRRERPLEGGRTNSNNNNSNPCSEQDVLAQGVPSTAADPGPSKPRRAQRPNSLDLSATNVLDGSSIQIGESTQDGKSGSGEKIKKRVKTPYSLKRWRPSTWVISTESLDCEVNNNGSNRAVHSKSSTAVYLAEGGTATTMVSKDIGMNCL
In words: Inhibition of BMPR2 at 1 uM.

In assay [4] the target is Homeodomain-interacting protein kinase 2 (Homo sapiens) (UniProt Q9H2X6). Kind of assay: Inhibition of HIPK2 at 1 uM.

Each structure is given as a SMILES string.

Chain of Homeodomain-interacting protein kinase 2 (Homo sapiens) (Q9H2X6 whole entry, looked up): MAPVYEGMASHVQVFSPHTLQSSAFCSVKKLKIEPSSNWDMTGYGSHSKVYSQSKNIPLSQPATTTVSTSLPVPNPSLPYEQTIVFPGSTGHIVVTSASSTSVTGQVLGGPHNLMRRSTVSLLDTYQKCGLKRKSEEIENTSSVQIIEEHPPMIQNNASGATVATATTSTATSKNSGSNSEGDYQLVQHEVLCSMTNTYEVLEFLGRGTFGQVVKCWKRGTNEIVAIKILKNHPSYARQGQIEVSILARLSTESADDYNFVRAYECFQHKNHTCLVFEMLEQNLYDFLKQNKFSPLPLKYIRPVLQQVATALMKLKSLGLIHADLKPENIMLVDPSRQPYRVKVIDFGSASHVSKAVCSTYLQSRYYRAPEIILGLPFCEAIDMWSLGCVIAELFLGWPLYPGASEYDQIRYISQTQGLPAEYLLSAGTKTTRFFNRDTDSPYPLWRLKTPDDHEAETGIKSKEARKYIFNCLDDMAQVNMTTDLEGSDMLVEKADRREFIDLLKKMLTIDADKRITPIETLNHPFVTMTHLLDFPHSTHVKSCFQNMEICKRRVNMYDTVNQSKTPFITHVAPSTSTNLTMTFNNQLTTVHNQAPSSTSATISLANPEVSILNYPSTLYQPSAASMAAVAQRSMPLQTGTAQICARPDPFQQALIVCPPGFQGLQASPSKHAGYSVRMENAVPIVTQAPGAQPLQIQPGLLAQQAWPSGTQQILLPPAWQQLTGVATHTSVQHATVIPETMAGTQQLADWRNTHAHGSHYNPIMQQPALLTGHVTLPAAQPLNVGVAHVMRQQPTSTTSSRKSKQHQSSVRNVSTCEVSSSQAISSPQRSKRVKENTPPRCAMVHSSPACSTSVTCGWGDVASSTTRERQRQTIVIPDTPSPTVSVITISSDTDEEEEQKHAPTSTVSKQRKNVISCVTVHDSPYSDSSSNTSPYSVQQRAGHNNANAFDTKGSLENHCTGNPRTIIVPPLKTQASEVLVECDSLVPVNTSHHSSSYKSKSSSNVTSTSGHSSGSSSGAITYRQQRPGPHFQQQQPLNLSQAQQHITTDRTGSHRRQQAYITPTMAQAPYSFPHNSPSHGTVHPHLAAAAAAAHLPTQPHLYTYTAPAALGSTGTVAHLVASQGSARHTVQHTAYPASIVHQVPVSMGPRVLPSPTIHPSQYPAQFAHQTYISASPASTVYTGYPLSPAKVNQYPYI
Chain of Mast/stem cell growth factor receptor Kit (Homo sapiens), P10721 [V559D,T670I] (P10721 whole entry V559D/T670I): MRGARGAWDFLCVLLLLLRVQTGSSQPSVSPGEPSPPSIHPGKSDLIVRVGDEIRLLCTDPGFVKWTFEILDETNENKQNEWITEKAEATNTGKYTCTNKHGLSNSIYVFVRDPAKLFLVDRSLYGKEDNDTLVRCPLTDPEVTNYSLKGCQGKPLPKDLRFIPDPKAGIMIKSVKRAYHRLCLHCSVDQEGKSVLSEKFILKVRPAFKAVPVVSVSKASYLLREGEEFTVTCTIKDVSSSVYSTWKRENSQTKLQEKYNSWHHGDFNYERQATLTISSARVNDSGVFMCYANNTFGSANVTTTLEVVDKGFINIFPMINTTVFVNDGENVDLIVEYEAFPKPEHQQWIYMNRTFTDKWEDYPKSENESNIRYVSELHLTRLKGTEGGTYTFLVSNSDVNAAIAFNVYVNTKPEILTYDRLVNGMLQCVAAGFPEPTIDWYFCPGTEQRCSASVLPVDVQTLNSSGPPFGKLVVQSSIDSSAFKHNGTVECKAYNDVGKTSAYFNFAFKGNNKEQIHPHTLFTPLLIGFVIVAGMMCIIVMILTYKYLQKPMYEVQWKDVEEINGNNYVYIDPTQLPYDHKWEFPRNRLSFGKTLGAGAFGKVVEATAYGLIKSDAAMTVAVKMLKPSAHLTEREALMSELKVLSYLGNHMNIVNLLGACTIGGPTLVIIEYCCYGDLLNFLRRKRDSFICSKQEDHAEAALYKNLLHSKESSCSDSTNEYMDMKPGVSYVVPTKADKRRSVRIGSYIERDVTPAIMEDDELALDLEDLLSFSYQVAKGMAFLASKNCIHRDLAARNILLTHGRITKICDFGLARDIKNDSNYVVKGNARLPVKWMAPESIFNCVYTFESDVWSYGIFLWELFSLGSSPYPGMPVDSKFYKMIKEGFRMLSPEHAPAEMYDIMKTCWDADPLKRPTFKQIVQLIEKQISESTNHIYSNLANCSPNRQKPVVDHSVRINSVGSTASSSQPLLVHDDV

With `O=C(c1ccc(-c2cnc3c(c2)N(Cc2cc(Cl)ccc2C(F)(F)F)CCN3)cc1)N1CCCCC1`, the inhibition in assay [1] is less than 50%.

On to `CN1CCN(c2ccc(-c3cnc4c(c3)N(Cc3c(F)ccc(F)c3Cl)CCN4)cn2)CC1`, for which the inhibition in assay [1], in assay [2], in assay [3] and in assay [4] was less than 50% each time.

As to `COC1CCN(C(=O)c2ccc(-c3cnc4c(c3)N(Cc3cc(Cl)ccc3C(F)(F)F)CCN4)cc2)CC1`, the inhibition in assay [1] and in assay [2] was less than 50% throughout.

In turn, `O=C(O)c1ccc(-c2cnc3c(c2)N(Cc2cc(Cl)ccc2C(F)(F)F)CCN3)cc1` showed an inhibition in assay [1] of less than 50%.

In the case of `FC(F)(F)c1ccc(Cl)cc1CN1CCNc2ncc(-c3ccnc(N4CCNCC4)c3)cc21`, the inhibition in assay [1] is 84%; in assay [2] it was less than 50%; in assay [3], less than 50%; in assay [4], less than 50%.

Turning to `CN1CCN(c2ccc(-c3cnc4c(c3)N(Cc3cc(Cl)ccc3Cl)CCN4)cn2)CC1`, the inhibition in assay [1], in assay [2], in assay [3] and in assay [4] was less than 50% each time.

Regarding `O=C(c1ccc(-c2cnc3c(c2)N(Cc2cc(Cl)ccc2C(F)(F)F)CCN3)cc1)N1CCC(N2CCCC2)CC1`, the inhibition in assay [1] and in assay [2] was less than 50% in each case.

In the case of `CN1CCN(c2ccc(-c3cnc4c(c3)N(Cc3cc(Cl)ccc3C(F)(F)F)CCN4)cn2)CC1`, the inhibition in assay [1], in assay [2], in assay [3] and in assay [4] was less than 50% each time.

For the molecule `CC(=O)N1CCN(c2cc(-c3cnc4c(c3)N(Cc3cc(Cl)ccc3C(F)(F)F)CCN4)ccn2)CC1`, the inhibition in assay [1], in assay [2], in assay [3] and in assay [4] was less than 50% each time.

Take `CN1CCN(c2ccc(-c3cnc4c(c3)N(Cc3cc(F)ccc3F)CCN4)cn2)CC1`: the inhibition in assay [1], in assay [2], in assay [3] and in assay [4] was less than 50% in each case.
